Columns and labels:
Nucleic Acid [1] = test: Concentration of compound required for cross linking 50% of T-7 DNA, Na2S2O4; assay type: functional
In short: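 T-7 coliphage DNA (100 μM) with drug at 0.5–15 μM in 0.015 M Tris·HCl, pH 7.4, was deaerated and given a 10-fold molar excess of Na₂S₂O₄ for 60 min under argon. Hoechst 33258 (100 nM) fluorescence (ex 355/em 460 nm) was read before and after heating at 95 °C and chilling. Cross-linked fraction was taken relative to a drug-free control; ICL50 is the concentration giving 50% cross-linked DNA.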

Tumor Cell line = test: In vitro anticancer activity against cultured 60 human tumor cell lines; assay type: functional
In short: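 NCI screen panel of about 60 human tumor cell lines from nine tissue types. GI50 is the concentration causing 50% growth inhibition, reported as the mean-graph midpoint (mean of the individual cell-line GI50 values).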

Nucleic Acid [2] = test: Apparent binding constant against calf thymus DNA was determined; assay type: nucleic-acid assay; conditions: Bos taurus
Nucleic Acid [3] = test: Concentration of compound required for cross linking 5% of tyrT DNA, Na2S2O4; assay type: functional
In short: (§1)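 The 5'-³²P-labeled 162-bp tyrT DNA fragment (10 ng) was mixed with drug at various concentrations in Tris/EDTA buffer and deaerated with nitrogen. Dithionite was added from a 50 mM stock, and the mix was kept on ice in the dark for 1 h. After ethanol precipitation it was denatured at 94 °C for 4 min and run on an 8% denaturing polyacrylamide gel; cross-linked species were quantified by phosphor screen.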

Nucleic Acid [4] = test: Concentration of compound required for cross linking 50% T-7 DNA, Acid; assay type: functional
In short: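 T-7 coliphage DNA (100 μM) with drug at 5–200 μM in citrate phosphate buffer, 10 mM Na+, pH 4.0, incubated aerobically 4 h. Diluted into 5 mM Tris/0.5 mM EDTA pH 8.0 with 100 nM Hoechst 33258; fluorescence (ex 355/em 460 nm) read before and after heat denaturation (95 °C, 5 min), ice chill and room-temperature renaturation. Cross-linked fraction computed against drug-free controls; ICL50 = drug concentration giving 50% cross-linked DNA.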

Nucleic Acid [5] = test: Concentration of compound required for cross linking 50% of tyrT DNA, Na2S2O4; assay type: functional; in short: as §1
Nucleic Acid [6] = test: Compound was tested on efficacy of Cross-Linking of pBR322 DNA, acid at 40 uM; assay type: functional
In short: (§2)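 The 3'-³²P-labeled, EcoRI-linearized pBR322 DNA was incubated with drug in 10 mM sodium phosphate, pH 4, aerobically for 2 h with no reductant. It was heat-denatured in DMSO strand-separation buffer and separated on 1% agarose, and percent cross-linked DNA was quantified by phosphorimaging.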

Nucleic Acid [7] = test: Compound was tested on efficacy of Cross-Linking of tyrT DNA, acid at a concentration 400 uM; assay type: functional
In short: (§3)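 The labeled 162-bp tyrT DNA fragment was incubated with drug in citrate phosphate, pH 4.0, aerobically for 2 h. It was ethanol-precipitated, denatured at 94 °C for 4 min, and resolved on an 8% denaturing polyacrylamide gel at about 55 °C; cross-linked bands were detected by phosphor screen.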

Nucleic Acid [8] = test: Concentration of compound required for cross linking 50% of T-7 DNA, Acid; assay type: functional
In short: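 T-7 coliphage DNA was incubated with drug at 5–200 μM in citrate phosphate, 10 mM Na⁺, pH 4.0, aerobically for 4 h. The cross-linked fraction came from Hoechst 33258 fluorescence (ex 355/em 460 nm) read before and after a 95 °C heat and ice chill, relative to a drug-free control; ICL50 is the drug concentration giving 50% cross-linking.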

Nucleic Acid [9] = test: Compound was tested on efficacy of Cross-Linking of pBR322 DNA, Na2S2O4; assay type: functional
In short: (§4)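 pBR322 DNA linearized with EcoRI and 3'-end labeled with α-³²P-dATP by Klenow. About 100 ng was mixed with drug at various concentrations in 10 mM sodium phosphate/1 mM EDTA, pH 7.5, argon-deaerated, then reduced with dithionite for 45 min at room temperature. It was then denatured in 30% DMSO strand-separation buffer at 90 °C for 5 min, run on 1% agarose, and the cross-linked fraction quantified by phosphorimaging.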

Nucleic Acid [10] = test: Compound was tested on efficacy of Cross-Linking of pBR322 DNA, acid at 1 uM; assay type: functional; in short: as §2
Nucleic Acid [11] = test: Concentration of compound required for cross linking 50% of pBR322 DNA, Na2S2O4; assay type: functional; in short: as §4
Nucleic Acid [12] = test: Compound was tested on efficacy of Cross-Linking of tyrT DNA, acid at >400 uM; assay type: functional; in short: as §3

| Compound | ICL50 (Nucleic Acid [1]) | GI50 (Tumor Cell line) | K app (Nucleic Acid [2]) | ICL5 (Nucleic Acid [3]) | ICL50 (Nucleic Acid [4]) | ICL50 (Nucleic Acid [5]) | Cross linking (Nucleic Acid [6]) | Cross linking (Nucleic Acid [7]) | ICL50 (Nucleic Acid [8]) | ICL50 (Nucleic Acid [9]) | inhibition (Nucleic Acid [10]) | ICL50 (Nucleic Acid [11]) | Cross linking (Nucleic Acid [12]) |
| --- | --- | --- | --- | --- | --- | --- | --- | --- | --- | --- | --- | --- | --- |
| CO[C@@]12[C@H](COC(N)=O)C3=C(C(=O)C(C)=C(N)C3=O)N1C[C@@H]1N[C@@H]12 [MITOMYCIN] | 10 µM | 0.832 µM | 17000 M⁻¹ | 55 µM | > 200 µM | Infinity |  |  |  |  |  |  |  |
| CO[C@@]12[C@H](COC(N)=O)C3=C(C(=O)C(C)=C(NCCCCNC4=C(C)C(=O)C5=C(C4=O)[C@@H](OC(N)=O)[C@@]4(OC)[C@H]6N[C@H]6CN54)C3=O)N1C[C@@H]1N[C@@H]12 | 2.6 µM | 69.2 µM | 50000 M⁻¹ | 20 µM |  | Infinity | < 10% | 0.6% | > 200 µM | 3.8 µM |  |  |  |
| CO[C@@]12[C@H](COC(N)=O)C3=C(C(O)=C(C)/C(=N\CCCN(C)CCC/N=C4/C(=O)C5=C(C(O)=C4C)N4CC6NC6[C@]4(OC)[C@@H]5COC(N)=O)C3=O)N1C[C@@H]1N[C@@H]12 (some centres not stated) | 1.5 µM | 2.51 µM | 80000 M⁻¹ | 10 µM |  | 150 µM |  |  | 20 µM |  | 10% | 0.5 µM | 1.8% |
| CO[C@@]12[C@H](COC(N)=O)C3=C(C(=O)C(C)=C(NCCCCCCCCCCCCNC4=C(C)C(=O)C5=C(C4=O)[C@@H](OC(N)=O)[C@@]4(OC)[C@H]6N[C@H]6CN54)C3=O)N1C[C@@H]1N[C@@H]12 |  | 4.47 µM |  |  |  |  | 10% |  |  |  |  | 1.7 µM |  |
